Reference: ChEMBL document CHEMBL1123784, “Quantitative structure-activity relationship of triazine-antifolate inhibition of Leishmania dihydrofolate reductase and cell growth” (J Med Chem, 1987)

How the values were obtained:
Leishmania major = experiment: Growth inhibition against Leishmania major promastigotes in culture; format: functional, organism-based; details: read-out: Log 1/EC50 (converted)
In short: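 Seeded at 5 × 10⁶ cells/mL with four to six inhibitor concentrations spanning the I50. Coulter-counted daily for 5 days or until out of log phase. EC50 = concentration halving growth rate versus drug-free medium, from log dose vs percent growth plot.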

[1] = target: Bifunctional dihydrofolate reductase-thymidylate synthase (Leishmania major, UniProt P07382); experiment: Inhibition of dihydrofolate reductase (DHFR) from Leishmania major; details: read-out: Log 1/Ki (converted)
Bifunctional dihydrofolate reductase-thymidylate synthase, sequence (P07382 whole entry): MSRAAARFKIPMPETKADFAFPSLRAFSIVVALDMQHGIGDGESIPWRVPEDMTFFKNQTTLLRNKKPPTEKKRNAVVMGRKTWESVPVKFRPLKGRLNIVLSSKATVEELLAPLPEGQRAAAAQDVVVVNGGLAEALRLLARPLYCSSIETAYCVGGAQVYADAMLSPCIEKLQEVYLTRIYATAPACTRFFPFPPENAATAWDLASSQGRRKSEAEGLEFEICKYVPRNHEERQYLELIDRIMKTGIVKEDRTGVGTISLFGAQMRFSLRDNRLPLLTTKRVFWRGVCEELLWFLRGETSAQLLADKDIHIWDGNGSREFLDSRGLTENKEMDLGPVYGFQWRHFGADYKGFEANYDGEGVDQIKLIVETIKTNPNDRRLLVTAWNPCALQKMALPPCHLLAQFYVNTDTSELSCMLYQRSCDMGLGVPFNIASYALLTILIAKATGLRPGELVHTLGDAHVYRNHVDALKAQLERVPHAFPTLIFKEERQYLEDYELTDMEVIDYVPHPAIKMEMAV

Ki [1]	Compound	EC50 (Leishmania major)
251 nM	CC1(C)N=C(N)N=C(N)N1c1cccc(OCCOc2cccc(C(F)(F)F)c2)c1	126000 nM
302 nM	CCCCCCCCCOc1cccc(N2C(N)=NC(N)=NC2(C)C)c1	–
39.8 nM	CC1(C)N=C(N)N=C(N)N1c1cccc(COc2cccc3ccccc23)c1	51300 nM
759 nM	CC1(C)N=C(N)N=C(N)N1c1cccc(CNc2ccc(S(N)(=O)=O)cc2)c1	–
646 nM	CC1(C)N=C(N)N=C(N)N1c1cccc(COc2cccc(CO)c2)c1	–
1910 nM	CC1(C)N=C(N)N=C(N)N1c1cccc(OCc2ccccc2)c1	–
17 nM	CC1(C)N=C(N)N=C(N)N1c1cccc(COc2cccc(-c3ccccc3)c2)c1	22900 nM
5890 nM	CCCCCCCCCCCCCCOc1cccc(N2C(N)=NC(N)=NC2(C)C)c1	–
407 nM	CC1(C)N=C(N)N=C(N)N1c1cccc(CSc2ccccc2)c1	–
38000 nM	CCOc1cccc(N2C(N)=NC(N)=NC2(C)C)c1	–
10000 nM	CC1(C)N=C(N)N=C(N)N1c1cccc([N+](=O)[O-])c1	–
112000 nM	CCOC(=O)c1cccc(N2C(N)=NC(N)=NC2(C)C)c1	–
363000 nM	CC1(C)N=C(N)N=C(N)N1c1cccc(S(N)(=O)=O)c1	–
1950 nM	CCc1cccc(N2C(N)=NC(N)=NC2(C)C)c1	–
20.9 nM	CCCCCCCCCc1cccc(N2C(N)=NC(N)=NC2(C)C)c1	8510 nM
2190 nM	CC1(C)N=C(N)N=C(N)N1c1cccc(C(F)(F)F)c1	–
1200 nM	CC1(C)N=C(N)N=C(N)N1c1cccc(Cl)c1	–
977 nM	CCCCCCCCCCCOc1cccc(N2C(N)=NC(N)=NC2(C)C)c1	–
53700 nM	CC1(C)N=C(N)N=C(N)N1c1cccc(O)c1	–
6030 nM	CC1(C)N=C(N)N=C(N)N1c1cccc(C#N)c1	–
3980 nM	CCCCCCOc1cccc(N2C(N)=NC(N)=NC2(C)C)c1	–
–	CN(Cc1cnc2nc(N)nc(N)c2n1)c1ccc(C(=O)N[C@@H](CCC(=O)O)C(=O)O)cc1 [METHOTREXATE]	1000 nM
178 nM	CC1(C)N=C(N)N=C(N)N1c1cccc(COc2cccc(C#N)c2)c1	–

Ki [1]	Compound	EC50 (Leishmania major)
151 nM	COc1cccc(OCc2cccc(N3C(N)=NC(N)=NC3(C)C)c2)c1	309000 nM
661 nM	CC1(C)N=C(N)N=C(N)N1c1cccc(CNc2ccc(Cl)cc2)c1	263000 nM
91.2 nM	CC1(C)N=C(N)N=C(N)N1c1cccc(COc2cccc(NC(N)=O)c2)c1	–
110 nM	CC1(C)N=C(N)N=C(N)N1c1cccc(SCc2ccc(Cl)cc2)c1	60300 nM
3090 nM	CC1(C)N=C(N)N=C(N)N1c1cccc(OCC23CC4CC(CC(C4)C2)C3)c1	–
126 nM	CCc1cccc(OCc2cccc(N3C(N)=NC(N)=NC3(C)C)c2)c1	–
75.9 nM	CC1(C)N=C(N)N=C(N)N1c1cccc(OCCCCOc2cccc(C(F)(F)F)c2)c1	–
75.9 nM	CC(=O)Nc1cccc(OCc2cccc(N3C(N)=NC(N)=NC3(C)C)c2)c1	–
117000 nM	CC1(C)N=C(N)N=C(N)N1c1cccc(C(N)=O)c1	–
69.2 nM	CC1(C)N=C(N)N=C(N)N1c1cccc(COc2cc(Cl)c(Cl)cc2Cl)c1	25100 nM
39800 nM	CC(=O)c1cccc(N2C(N)=NC(N)=NC2(C)C)c1	–
224 nM	CC1(C)N=C(N)N=C(N)N1c1cccc(SCc2ccccc2)c1	–
513 nM	CC1(C)N=C(N)N=C(N)N1c1cccc(CNc2cc(C(N)=O)cc(C(N)=O)c2)c1	501000 nM
224 nM	CC1(C)N=C(N)N=C(N)N1c1cccc(COc2cccc(Cl)c2)c1	–
72.4 nM	CCCCCCCCCCCCc1cccc(N2C(N)=NC(N)=NC2(C)C)c1	7940 nM
174 nM	CC(C)c1cccc(OCc2cccc(N3C(N)=NC(N)=NC3(C)C)c2)c1	57500 nM
22900 nM	COc1cccc(N2C(N)=NC(N)=NC2(C)C)c1	–
12600 nM	CC1(C)N=C(N)N=C(N)N1c1ccccc1	–
5750 nM	CC(C)(C)c1cccc(N2C(N)=NC(N)=NC2(C)C)c1	–
42700 nM	CC1(C)N=C(N)N=C(N)N1c1cccc(C(O)c2ccccc2)c1 (stereo not drawn)	–
427 nM	Cc1cccc(OCc2cccc(N3C(N)=NC(N)=NC3(C)C)c2)c1	219000 nM
339 nM	CCCCCc1ccc(OCc2cccc(N3C(N)=NC(N)=NC3(C)C)c2)cc1	–

Compound	Ki [1]	EC50 (Leishmania major)
CC1(C)N=C(N)N=C(N)N1c1cccc(C[Se]c2ccccc2)c1	275 nM	–
